Source: ChEMBL document CHEMBL1773027, “Development of new indole-derived neuroprotective agents” (2011)
Calls of active or inactive are those of the source. The calls are words filed in the database; no cut-off is given here.

What was measured:
Rattus norvegicus [1] = assay: Neuroprotective activity against ACR-intoxicated Sprague-Dawley rat assessed as increase in adrenaline level in brain at 50 mg/kg, ip administered 10 mins prior to ACR injection 3 days per week for 3 weeks by ELISA relative to control; type: functional; settings: route intraperitoneal
Outline: (§1)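 Female Sprague–Dawley rats (n = 10/group) were injected with ACR 50 mg/kg ip in water, with agent at 50 mg/kg ip in 2% Tween 80 10 min before, 3 days/week for 3 weeks. Brain was homogenized 10% w/v in 50 mM Tris–HCl pH 7.4 with 300 mM sucrose and spun 1800 × g for 10 min at 4 °C. Adrenaline and noradrenaline were measured in the supernatant, as ng/mg protein.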

Rattus norvegicus [2] = assay: Neuroprotective activity against ACR-intoxicated Sprague-Dawley rat assessed as increase in noradrenaline level in brain at 50 mg/kg, ip administered 10 mins prior to ACR injection 3 days per week for 3 weeks by ELISA relative to control; type: functional; settings: route intraperitoneal; outline: as §1
Rattus norvegicus [3] = assay: Neuroprotective activity against ACR-intoxicated Sprague-Dawley rat assessed as decrease in malinoaldehyde level in brain at 50 mg/kg, ip administered 10 mins prior to ACR injection 3 days per week for 3 weeks […] relative to control; type: functional; parameters: scale not given: the % may be the effect or the level left; settings: route intraperitoneal
Rattus norvegicus [4] = assay: Neuroprotective activity against ACR-intoxicated Sprague-Dawley rat assessed as decrease in dopamine level in brain at 50 mg/kg, ip administered 10 mins prior to ACR injection 3 days per week for 3 weeks by spectrofluorimetrically relative to control; type: functional; parameters: scale not given: the % may be the effect or the level left; settings: route intraperitoneal
Outline: (§2)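 In this rat model (female Sprague–Dawley, n = 10/group), ACR 50 mg/kg ip in water was preceded by 10 min with agent at 50 mg/kg ip in 2% Tween 80, 3 days/week for 3 weeks. Brain dopamine was determined spectrofluorimetrically and expressed as ng/g tissue.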

Rattus norvegicus [5] = assay: Neuroprotective activity against ACR-intoxicated Sprague-Dawley rat assessed as decrease in GSH level in brain at 50 mg/kg, ip administered 10 mins prior to ACR injection 3 days per week for 3 weeks […] relative to control; type: functional; parameters: scale not given: the % may be the effect or the level left; settings: route intraperitoneal
Rattus norvegicus [6] = assay: Neuroprotective activity against ACR-intoxicated Sprague-Dawley rat assessed as increase in Gpx level in brain at 50 mg/kg, ip administered 10 mins prior to ACR injection 3 days per week for 3 weeks […] relative to control; type: functional; settings: route intraperitoneal
Rattus norvegicus [7] = assay: Neuroprotective activity against ACR-intoxicated Sprague-Dawley rat assessed as increase in SOD level in brain at 50 mg/kg, ip administered 10 mins prior to ACR injection 3 days per week for 3 weeks by spectrofluorimetrically relative to control; type: functional; settings: route intraperitoneal
Outline: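 Female Sprague–Dawley rats (160–180 g, n = 10/group) received ACR 50 mg/kg ip in water. Test agents were given at 50 mg/kg ip in 2% Tween 80, 10 min before ACR, 3 days/week for 3 weeks. Brain was homogenized 10% w/v in ice-cold 50 mM Tris–HCl pH 7.4 with 300 mM sucrose and spun 1800 × g for 10 min at 4 °C. Supernatant MDA, GSH, GPx and SOD were read spectrophotometrically by kit and expressed per mg protein (Lowry).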

Rattus norvegicus [8] = assay: Neuroprotective activity against ACR-intoxicated Sprague-Dawley rat assessed as decrease in LDH level in brain at 50 mg/kg, ip administered 10 mins prior to ACR injection 3 days per week for 3 weeks by spectrofluorimetrically relative to control; type: functional; parameters: scale not given: the % may be the effect or the level left; settings: route intraperitoneal
Outline: (§3)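 Female Sprague–Dawley rats (n = 10/group) were dosed ip with ACR 50 mg/kg (water). Pretreatment was 50 mg/kg ip in 2% Tween 80 given 10 min earlier, 3 days/week for 3 weeks. The brain 10% homogenate (50 mM Tris–HCl pH 7.4, 300 mM sucrose) was centrifuged 1800 × g for 10 min at 4 °C. Supernatant LDH and CK activities were read spectrophotometrically by kit, as U/mg protein.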

Rattus norvegicus [9] = assay: Neuroprotective activity against ACR-intoxicated Sprague-Dawley rat assessed as increase in CK level in brain at 50 mg/kg, ip administered 10 mins prior to ACR injection 3 days per week for 3 weeks by spectrofluorimetrically relative to control; type: functional; settings: route intraperitoneal; outline: as §3
Brain = assay: Neuroprotective activity against ACR-intoxicated Sprague-Dawley rat brain assessed as appearance of normal neuron at 50 mg/kg, ip administered 10 mins prior to ACR injection 3 days per week for 3 weeks by hematoxylin and eosin staining method relative to ACR group; type: functional, organism-based; parameters: dose 50 mg/kg
Outline: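 After 3 weeks of ACR (50 mg/kg ip, water) plus pretreatment (50 mg/kg ip in 2% Tween 80, 10 min before, 3 days/week), rat brains were fixed in buffered formalin for 1 week. They were then washed in tap water for 24 h, dehydrated through graded alcohol, cleared in xylene and paraffin-embedded. Sections were examined microscopically for neuronal morphology.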

Rattus norvegicus [10] = assay: Neuroprotective activity against ACR-intoxicated Sprague-Dawley rat assessed as increase in dopamine level in brain at 50 mg/kg, ip administered 10 mins prior to ACR injection 3 days per week for 3 weeks by spectrofluorimetrically relative to control; type: functional; settings: route intraperitoneal; outline: as §2
Rattus norvegicus [11] = assay: Neuroprotective activity against ACR-intoxicated Sprague-Dawley rat assessed as increase in GSH level in brain at 50 mg/kg, ip administered 10 mins prior to ACR injection 3 days per week for 3 weeks […] relative to control; type: functional; settings: route intraperitoneal

`C=NC(Cc1c[nH]c2ccccc12)C(=O)C1C(N)=NC(=N)N=C1N` (centres undefined) showed an Activity (Rattus norvegicus [1]) of 10%, an Activity (Rattus norvegicus [2]) of 1% and an Activity (Rattus norvegicus [3]) of 5%. The Activity (Rattus norvegicus [4]) was 2%, the Activity (Rattus norvegicus [5]) was 18% and the Activity (Rattus norvegicus [6]) was 1%. It also gave an Activity (Rattus norvegicus [7]) of 3%, an Activity (Rattus norvegicus [8]) of 10% and an Activity (Rattus norvegicus [9]) of 7%. The Activity (Brain) was “Active”.

`C=NC(Cc1c[nH]c2ccccc12)C(=O)C1C(N)=NNC1N` (centres undefined) was tested, and the Activity (Rattus norvegicus [1]) was 15%, the Activity (Rattus norvegicus [2]) was 6% and the Activity (Rattus norvegicus [10]) was 15%. For the same compound, the Activity (Rattus norvegicus [3]) was 22%, the Activity (Rattus norvegicus [11]) was 9% and the Activity (Rattus norvegicus [6]) was 25%. For the same compound, the Activity (Rattus norvegicus [7]) was 12%, the Activity (Rattus norvegicus [8]) was 20% and the Activity (Rattus norvegicus [9]) was 22%. For the same compound, the Activity (Brain) was “Active”.

Compound `O=C(Cc1nnn[nH]1)NC(Cc1c[nH]c2ccccc12)C(=O)O` (centres undefined) has an Activity (Rattus norvegicus [1]) of 67%, an Activity (Rattus norvegicus [2]) of 21% and an Activity (Rattus norvegicus [10]) of 29%. For the same compound, the Activity (Rattus norvegicus [3]) was 26%, the Activity (Rattus norvegicus [11]) was 36% and the Activity (Rattus norvegicus [6]) was 50%. It also gave an Activity (Rattus norvegicus [7]) of 94%, an Activity (Rattus norvegicus [8]) of 35% and an Activity (Rattus norvegicus [9]) of 64%. The Activity (Brain) was “Active”.

`CCOC(=O)c1c(N)cnc(Cc2c[nH]c3ccccc23)c1Nc1ccccc1` was tested, and the Activity (Rattus norvegicus [1]) was 14%, the Activity (Rattus norvegicus [2]) was 2% and the Activity (Rattus norvegicus [10]) was 9%. It also gave an Activity (Rattus norvegicus [3]) of 10%, an Activity (Rattus norvegicus [5]) of 18% and an Activity (Rattus norvegicus [6]) of 23%. The Activity (Rattus norvegicus [7]) was 6%, the Activity (Rattus norvegicus [8]) was 20% and the Activity (Rattus norvegicus [9]) was 14%. For the same compound, the Activity (Brain) was “Active”.

`N[C@@H](Cc1c[nH]c2ccccc12)C(=O)O` [TRYPTOPHAN] showed an Activity (Rattus norvegicus [1]) of 17%, an Activity (Rattus norvegicus [2]) of 16% and an Activity (Rattus norvegicus [10]) of 21%. It also gave an Activity (Rattus norvegicus [3]) of 25%, an Activity (Rattus norvegicus [11]) of 9% and an Activity (Rattus norvegicus [6]) of 38%. The Activity (Rattus norvegicus [7]) was 18%, the Activity (Rattus norvegicus [8]) was 35% and the Activity (Rattus norvegicus [9]) was 27%.
